Laboratory results as given in ChEMBL document CHEMBL1122686, “Troponoids. 6. Troponylpiperazines: a new class of dopamine agonists” (1984).
Calls of active or inactive are those of the source. No cut-off for these calls is given here.

Experiments:
Rattus norvegicus [1] = experiment: Inhibition of the 6-OHDA-induced Hypokinesia in rat, at 50 mg/Kg sc, expressed as cumulative ambulation score; inactive; assay type: functional, organism-based
How it was run: (§1)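 Male Sprague-Dawley rats (~280 g), anesthetized with pentobarbital, got 6-OHDA (26 µg/4 µL) bilaterally into the anterolateral hypothalamus. Four days later, only near-akinetic rats in a 36-square open field were used. Doses were free base, given sc in distilled water or Tween 80 suspension. Ambulation (all four limbs in one square) was scored in six 2-min periods at 15–120 min, then summed.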

Rattus norvegicus [2] = experiment: Rotational behavior induced by the compound in rat with a unilateral 6-OHDA-induced lesion of the Nigro-striatal dopamine, at 25 mg/Kg sc; duration of activity=5 hr; assay type: functional
Rattus norvegicus [3] = experiment: Inhibition of the 6-OHDA-induced Hypokinesia in rat, at 50 mg/Kg sc, expressed as cumulative ambulation score; assay type: functional; how it was run: as §1
Rattus norvegicus [4] = organism: Rattus norvegicus; experiment: Duration of activity in rat; assay type: functional
How it was run: (§2)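 Rats (~250 g at surgery, pentobarbital 40 mg/kg ip) received unilateral 6-OHDA (8 µg in 3 µL) to lesion the nigrostriatal pathway. At 3–4 weeks, rats turning 8–10 times/min after apomorphine 0.25 mg/kg sc were selected. They were housed singly, food-restricted to 350–400 g, dosed sc (free base) in groups of 4–8, and placed at once in automatic rotometers. Total contralateral turns (mean ± SEM) and duration of action (h) were recorded.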

Rattus norvegicus [5] = experiment: Rotational behavior induced by the compound in rat with a unilateral 6-OHDA-induced lesion of the Nigro-striatal dopamine, at 50 mg/Kg sc, duration of activity=6 hr; assay type: functional
Rattus norvegicus [6] = experiment: Rotational behavior induced by the compound in rat with a unilateral 6-OHDA-induced lesion of the Nigro-striatal dopamine, at 75 mg/Kg sc; duration of activity=9 hr; assay type: functional
Rattus norvegicus [7] = experiment: Inhibition of the 6-OHDA-induced Hypokinesia in rat, at 25 mg/Kg sc, expressed as cumulative ambulation score; assay type: functional; how it was run: as §1
Rattus norvegicus [8] = experiment: Rotational behavior induced by the compound in rat with a unilateral 6-OHDA-induced lesion of the Nigro-striatal dopamine, at 75 mg/Kg sc; assay type: functional; how it was run: as §2
Rattus norvegicus [9] = experiment: Rotational behavior induced by the compound in rat with a unilateral 6-OHDA-induced lesion of the Nigro-striatal dopamine, at 25 mg/Kg sc; duration of activity=4 hr; assay type: functional; how it was run: as §2
Rattus norvegicus [10] = experiment: Rotational behavior induced by the compound in rats with a unilateral 6-OHDA-induced lesion of the Nigro-striatal dopamine, at 50 mg/Kg sc; duration of activity=6 hr; assay type: functional; how it was run: as §2
Rattus norvegicus [11] = experiment: Percent decrease on dopamine agonist-induced rotation in unilaterally 6-OH-DA-lesioned rat at 0.1 mg/kg; assay type: functional
How it was run: (§3)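 Rats were unilaterally 6-OHDA-lesioned and apomorphine-screened for rotation. Haloperidol (0.1, 0.25 or 0.5 mg/kg ip) or vehicle was given 1 h before the DA agonist (75 mg/kg sc). Total contralateral turns were counted automatically in rotometers (mean ± SEM). Percent decrease was taken relative to vehicle pretreatment, with significance by Student's t test.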

Rattus norvegicus [12] = experiment: Percent decrease on dopamine agonist-induced rotation in unilaterally 6-OH-DA-lesioned rat at 0.5 mg/kg; assay type: functional; how it was run: as §3
Rattus norvegicus [13] = experiment: Effect on dopamine agonist-induced rotation in unilaterally 6-OH-DA-lesioned rat at 0.1 mg/kg, ip; Compound 35 was injected subcutaneously at 75 mg/kg; assay type: functional; how it was run: as §3
Rattus norvegicus [14] = experiment: Effect on dopamine agonist-induced rotation in unilaterally 6-OH-DA-lesioned rat at 0.5 mg/kg, ip; Compound 35 was injected subcutaneously at 75 mg/kg; assay type: functional; how it was run: as §3
Rattus norvegicus [15] = experiment: Effect on dopamine agonist-induced rotation in unilaterally 6-OH-DA-lesioned rat at 0.25 mg/kg, ip; Compound 35 was injected subcutaneously at 75 mg/kg; assay type: functional; how it was run: as §3
Rattus norvegicus [16] = experiment: Percent decrease on dopamine agonist-induced rotation in unilaterally 6-OH-DA-lesioned rat at 0.25 mg/kg; assay type: functional; how it was run: as §3
Rattus norvegicus [17] = experiment: Drug pretreatment vs. vehicle pretreatment; statistical analysis by Student''s t test at 0.1 mg/kg; NS-Not Significant; assay type: functional, organism-based; design: dose 0.1 mg/kg; how it was run: as §3
Rattus norvegicus [18] = experiment: Inhibition of the 6-OHDA-induced Hypokinesia in rat, at 25 mg/Kg sc, expressed as cumulative ambulation score; inactive; assay type: functional, organism-based; how it was run: as §1
Rattus norvegicus [19] = experiment: Rotational behavior induced by the compound in rat with a unilateral 6-OHDA-induced lesion of the Nigro-striatal dopamine, at 50 mg/Kg sc; duration of activity=6 hr; assay type: functional; how it was run: as §2
Rattus norvegicus [20] = organism: Rattus norvegicus; experiment: Duration of activity was determined; assay type: functional; how it was run: as §2
Rattus norvegicus [21] = experiment: Rotational behavior induced by the compound in rats with a unilateral 6-OHDA-induced lesion of the Nigro-striatal dopamine, at 8 mg/Kg sc; assay type: functional; how it was run: as §2
Rattus norvegicus [22] = experiment: Inhibition of the 6-OHDA-induced Hypokinesia in rat, at 10 mg/Kg sc, expressed as cumulative ambulation score; assay type: functional; how it was run: as §1

CC(=O)NCCN1CCN(c2cccccc2=O)CC1
Score (Rattus norvegicus [1]): inactive

CN1CCN(c2cccccc2=O)CC1.O=C(O)/C=C\C(=O)O
Score (Rattus norvegicus [2]): 551 | Score (Rattus norvegicus [3]): 278 | Duration of action (Rattus norvegicus [4]): 9 h | Score (Rattus norvegicus [5]): 1814 | Score (Rattus norvegicus [6]): 2842

CC1CCN(c2cccccc2=O)CC1
Score (Rattus norvegicus [1]): inactive

O=c1cccccc1N1CCN(CC(O)CO)CC1 (stereo not given)
Score (Rattus norvegicus [3]): 58

O=c1cccccc1N1CCN(CCOc2ccccc2)CC1
Score (Rattus norvegicus [1]): inactive

CC(=O)OCCN1CCN(c2cccccc2=O)CC1
Score (Rattus norvegicus [7]): 106 | Score (Rattus norvegicus [8]): 3640 | Score (Rattus norvegicus [9]): 743 | Score (Rattus norvegicus [3]): 232 | Duration of action (Rattus norvegicus [4]): 10 h | Score (Rattus norvegicus [10]): 1485

CN1CCC(c2cccccc2=O)CC1
Score (Rattus norvegicus [1]): inactive

CC(O)CN1CCN(c2cccccc2=O)CC1 (stereo not given)
Score (Rattus norvegicus [7]): 190 | Score (Rattus norvegicus [3]): 400

O=c1cccccc1N1CCN(CCCO)CC1
Score (Rattus norvegicus [3]): 71

CN1CCN(c2ccccc2)CC1
Score (Rattus norvegicus [1]): inactive

CCOC(=O)CN1CCN(c2cccccc2=O)CC1
Score (Rattus norvegicus [1]): inactive

CN1CCCN(c2cccccc2=O)CC1
Score (Rattus norvegicus [1]): inactive

CC(C)(C)C(=O)OCCN1CCN(c2cccccc2=O)CC1.O=C(O)/C=C\C(=O)O
Score (Rattus norvegicus [3]): 137

O=C(CCCN1CCC(O)(c2ccc(Cl)cc2)CC1)c1ccc(F)cc1 [HALOPERIDOL]
Decrease (Rattus norvegicus [11]): -33% | Decrease (Rattus norvegicus [12]): -77% | Total no. of turns (Rattus norvegicus [13]): 1626 | Total no. of turns (Rattus norvegicus [14]): 567 | Total no. of turns (Rattus norvegicus [15]): 1055 | Decrease (Rattus norvegicus [16]): -56% | P (Rattus norvegicus [17]): inactive

NC(=O)CN1CCN(c2cccccc2=O)CC1
Score (Rattus norvegicus [1]): inactive

N#CCN1CCN(c2cccccc2=O)CC1
Score (Rattus norvegicus [3]): 126

CC(CO)N1CCN(c2cccccc2=O)CC1 (stereo not given)
Score (Rattus norvegicus [18]): inactive

CC(C)CN1CCN(c2cccccc2=O)CC1.O=C(O)/C=C\C(=O)O
Score (Rattus norvegicus [7]): 372

OCCN1CCN(c2ccccc2)CC1
Score (Rattus norvegicus [1]): inactive

CC(C)N1CCN(c2cccccc2=O)CC1
Score (Rattus norvegicus [3]): 431

O=c1cccccc1N1CCNCC1
Score (Rattus norvegicus [3]): 55

Br.O=c1c(Br)ccccc1N1CCN(CCO)CC1
Score (Rattus norvegicus [3]): 136

O=C1CCCCCC1N1CCN(CCO)CC1 (stereo not given)
Score (Rattus norvegicus [1]): inactive

CC(C)(C)N1CCN(c2cccccc2=O)CC1
Score (Rattus norvegicus [1]): inactive

CCOCCN1CCN(c2cccccc2=O)CC1.O=C(O)/C=C\C(=O)O
Score (Rattus norvegicus [3]): 67

O=c1cccccc1N1CCN(CCO)CC1
Score (Rattus norvegicus [7]): 88 | Score (Rattus norvegicus [8]): 4582 | Score (Rattus norvegicus [9]): 369 | Score (Rattus norvegicus [3]): 187 | Score (Rattus norvegicus [19]): 1378 | Duration of action (Rattus norvegicus [4]): 12 h

CC(C)C[C@H]1C(=O)N2CCC[C@H]2[C@]2(O)O[C@](NC(=O)[C@@H]3C=C4c5cccc6[nH]c(Br)c(c56)C[C@H]4N(C)C3)(C(C)C)C(=O)N12 [BROMOCRIPTINE]
Duration of action (Rattus norvegicus [20]): 18 h | Score (Rattus norvegicus [21]): 4868 | Score (Rattus norvegicus [22]): 112

O=c1ccc(Cl)ccc1N1CCN(CCO)CC1
Score (Rattus norvegicus [1]): inactive

CCCN1CCN(c2cccccc2=O)CC1
Score (Rattus norvegicus [3]): 159

CCCCN1CCN(c2cccccc2=O)CC1
Score (Rattus norvegicus [1]): inactive

CCN1CCN(c2cccccc2=O)CC1
Score (Rattus norvegicus [3]): 70

CC(O)C(C)N1CCN(c2cccccc2=O)CC1 (stereo not given)
Score (Rattus norvegicus [18]): inactive
